This is a sample that favours compounds with a hit; in the whole collection about 4.3% have one here.
SMARCA2 act: increases SMARCA2 function in MMTV reporter cells. MG213 cells, MMTV-luciferase reporter, dexamethasone, overnight. activation, % at 9.1 µM. actives 1% (n = 370,000); in the data active = activation above about 7.8%;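 also: 0% = vehicle wells and 100% = reference activator wells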
SR-BI DiI-HDL act: activators of SR-BI mediated HDL lipid uptake; CHO ldlA[mSR-BI] cells, DiI-HDL uptake fluorescence, 3 h; 100 = double the neutral-control signal; activation, % at 12.5 µM; actives 0.096% (n = 320,000);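 active = mean replicate activation of at least 60% and every replicate at or above 60%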;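 also: 0% = median plate neutral-control signal and 100% = twice that signal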
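System: CHO ldlA[mSR-BI] cells / Medium: HEPES-buffered (25 mM, pH 7.4) F12 plus 0.5% BSA / Probe or stimulus: labelled HDL, 10 µg/mL / Doses: single compound concentration, delivered by pin transfer / Schedule: 3 h, 37 °C / Measured by: DiI fluorescence, bottom read / Measure: cell-associated DiI fluorescence as measure of HDL uptake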
Yeast superoxide: lowers age-related superoxide in aged yeast cells; S. cerevisiae aged cells, superoxide DHE fluorescence; active compounds read low; superoxide response (% of plate mean), % at 10 µM; actives 0.18% (n = 330,000);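 active = superoxide response under a set limit, about three screen SD below normal, cut at about 65% in these data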;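 also: yeast aged for seven days with compound at 30 °C before DHE staining; 100% = average MFI of all compound-treated wells on the plate with controls excluded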
SR-BI HDL uptake: inhibitors of mouse SR-BI mediated HDL lipid uptake; Q61009; ldlA[mSR-BI] CHO cells, DiI-HDL uptake fluorescence, 3 h; inhibition, % at 12.5 µM; actives 0.96% (n = 320,000); AID 488896;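 active = mean replicate inhibition of at least 70% and a set share of replicates each scoring 70 or more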;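 also: 0% = median of neutral control wells and 100% = median of positive control wells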
AHR activator: activates the human aryl hydrocarbon receptor. activation, % at 5 µM. actives 2.5% (n = 320,000). AHR-responsive luciferase reporter cells, luminescence. P35869; in the data active = activation above about 47%;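 also: 0% = vehicle wells and 100% = reference agonist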
Target sequence (P35869 whole entry, looked up): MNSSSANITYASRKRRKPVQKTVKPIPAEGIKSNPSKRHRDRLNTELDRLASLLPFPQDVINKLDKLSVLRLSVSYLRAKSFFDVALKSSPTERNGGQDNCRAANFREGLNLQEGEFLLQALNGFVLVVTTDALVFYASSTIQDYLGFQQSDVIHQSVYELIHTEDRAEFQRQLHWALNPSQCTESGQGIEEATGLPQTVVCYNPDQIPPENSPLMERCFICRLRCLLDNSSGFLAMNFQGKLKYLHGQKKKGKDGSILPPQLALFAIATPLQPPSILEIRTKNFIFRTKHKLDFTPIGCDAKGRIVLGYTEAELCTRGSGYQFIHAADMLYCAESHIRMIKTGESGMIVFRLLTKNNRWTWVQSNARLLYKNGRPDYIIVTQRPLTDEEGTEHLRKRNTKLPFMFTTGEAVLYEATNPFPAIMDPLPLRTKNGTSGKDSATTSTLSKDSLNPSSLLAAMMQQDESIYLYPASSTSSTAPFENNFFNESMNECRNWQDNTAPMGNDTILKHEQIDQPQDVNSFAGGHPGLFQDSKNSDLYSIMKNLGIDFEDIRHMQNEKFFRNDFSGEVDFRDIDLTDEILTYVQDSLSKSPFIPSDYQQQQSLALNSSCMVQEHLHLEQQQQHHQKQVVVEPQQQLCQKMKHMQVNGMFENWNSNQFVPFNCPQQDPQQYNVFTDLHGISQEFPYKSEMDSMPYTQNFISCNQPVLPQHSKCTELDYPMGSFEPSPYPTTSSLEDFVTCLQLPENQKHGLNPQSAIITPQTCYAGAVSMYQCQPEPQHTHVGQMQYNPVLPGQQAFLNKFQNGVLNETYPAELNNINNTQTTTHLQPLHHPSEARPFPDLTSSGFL
Hep lipid drop: modulators of hepatic lipid droplet formation; AML12 mouse hepatocytes, oleate lipid droplets, BODIPY imaging; AID 1656; actives 0.4% (n = 240,000); inhibition, % at 6.5 µM;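 active = lipid droplet intensity inhibited by at least 50%, with more than 500 cells counted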
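Assay system: AML12 hepatocytes (mouse) / Also added: 100 µM oleic acid challenge / Times: overnight treatment with compound plus oleate / Detection: high-content imaging of BODIPY-stained droplets and DAPI nuclei / Evaluation: % inhibition of lipid droplet signal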
* = called active by the depositor; ? = inconclusive; . = no result shown.

SMILES	SMARCA2 act	SR-BI DiI-HDL act	Yeast superoxide	SR-BI HDL uptake	AHR activator	Hep lipid drop
O=C(OCc1cn(Cc2ccc(F)cc2F)nn1)N1CCCC1	0	.	.	.	.	.
COc1ccc(C(=O)c2sc3nc(-c4ccc(OC)cc4)ccc3c2N)cc1	8	-35	91	35	9	9
COC(=O)c1c(N(S(C)(=O)=O)S(C)(=O)=O)sc2c1CCN(c1ncc(C(F)(F)F)cc1Cl)C2	3	-39	116	39	5	13
CCN(CC)c1nc2ccccc2c(N)c1-c1ccccc1	0	-1	87	1	55*	.
CN1CC=C(c2ccc(C(F)(F)F)cc2)N(c2ccc(Br)cc2)C1=O	2	.	.	.	.	.
Cc1ccc(-c2ccc(/C=C3\SC(N4CCOCC4)=NC3=O)o2)cc1	-3	-23	108	23	54*	?
COc1cc(C(=O)Cc2nc3ccccc3n2C)cc(OC)c1OC	-2	-21	111	21	28	-6
Cc1sc2ncnc(N3CCC(C(=O)NNC(=O)COc4ccc(Br)cc4)CC3)c2c1C	-2	-81	102	81*	5	.
Cc1ccc(C)c(OCC(O)CN2CCCCC2C)c1 (configuration not stated)	1	7	94	-7	48*	.
O=S(=O)(c1ccccc1)N1c2cc(Cl)ccc2Oc2nc3ccccc3nc21	4	-16	106	16	74*	-25
O=c1cc(-c2ccccc2)nc2cc(-c3ccco3)[nH]n12	-2	26	63*	-26	38	3
CCCC[C@H](CCCc1ccc(F)cc1)CCC(=O)N(c1ccccc1)c1ccccc1	1	.	.	.	.	.
O=C(Nc1ccc(F)cc1F)c1cc(-c2ccc(Cl)cc2)nc2ccccc12	0	.	.	.	.	.
Cc1ccc(Cl)c2sc(NC(=O)C3CC3)nc12	-6	-31	117	31	49*	-12
CC(C)C[C@@H]1COc2cc(N3CCOCC3)ccc2S(=O)(=O)N1	1	.	.	.	.	.
CCOc1ccc(C(=O)NCC(=O)N2CCC3(CC2)NCCc2[nH]cnc23)cc1	1	16	119	-16	0	22
CCc1cc2c(nc1CC)CCCN2S(=O)(=O)c1ccc(C(F)(F)F)cc1	-4	.	.	.	.	.
COCc1c(C(=O)OCC(=O)N2c3ccccc3CC2C)oc2ccccc12 (configuration not stated)	-2	5	85	-5	4	.
C/C(=N/Nc1ccnc2cc(Cl)ccc12)c1ccc(O)cc1	1	-39	106	39	56*	.
COc1cc2c(cc1NC(=O)CSc1nccn1C)oc1ccccc12	4	-61	99	61	78*	-9
O=C(NN=C1c2ccccc2-c2ccccc21)c1ccccc1	3	-39	101	39	59*	.
Brc1ccc(-c2cn3c(n2)CCc2ccc4cccnc4c2-3)cc1	-3	-27	93	27	47*	.
CC1CCN(C2=C(NS(=O)(=O)c3ccc(Cl)cc3)C(=O)c3ccccc3C2=O)CC1	0	-4	150	4	10	70*
CCOc1ccccc1NC(=O)NC1CCCc2ccccc21 (configuration not stated)	-2	-79	102	79*	13	-20
CC(C)n1c(NCc2nc3ccccc3n2C)nc2ccccc21	-3	5	104	-5	15	3
SMILES	SMARCA2 act	SR-BI DiI-HDL act	Yeast superoxide	SR-BI HDL uptake	AHR activator	Hep lipid drop
C[C@H]1C(C(=O)N(C)C2CCCCC2)=Cc2c(n(-c3ccc(F)cc3)c(=O)n2CCCOc2ccccc2)C=C1c1ccccc1	-6	.	.	.	.	.
C=CCNC(=O)C1CCN(c2cncnc2)CC1	-4	.	.	.	.	.
Cc1ccc(C)c(S(=O)(=O)/N=C2\C=C(NS(=O)(=O)c3ccccc3)C(=O)c3ccccc32)c1	-1	7	101	-7	74*	1
COc1cc(CN2CCc3ccc(NC(=O)CCc4ccccc4OC)cc3C2)ccc1O	-1	-70	98	70*	5	-7
Cc1ccc([N+](=O)[O-])cc1NC(=S)NCCc1ccccc1	2	-48	103	48	52*	2
Cc1ccc(S(=O)(=O)n2ccc(-c3c(-c4ccc(F)cc4)noc3C)n2)cc1	-3	.	.	.	.	.
O=c1c2ccccc2nc(COc2ccccc2)n1/N=C/c1cc([N+](=O)[O-])ccc1O	0	-130	89	130*	7	-16
CCCCNC(=O)C[C@@H]1C(=O)N(CCc2ccc(Cl)cc2)/C2=C/CCCCC[C@@]21C(=O)OCC	-3	.	.	.	.	.
CCCCN1CCc2c([nH]c3ccccc23)C1=O	5	-21	90	21	14	3
Clc1ccc(-c2n[nH]c3c2CCCC3)cc1	0	-10	89	10	56*	11
O=C(COc1cccc(F)c1)Nc1nc(-c2ccncc2)cs1	-1	-10	97	10	10	.
CCn1c(CNc2ccc(F)cc2)nnc1SCC#N	0	20	96	-20	22	-3
COc1ccc(NC(=O)c2cnn(-c3ccccc3)c2C)cc1	2	9	110	-9	-10	-3
COc1ccc(NC(=O)/C(C#N)=C/c2c(C)nn(-c3ccc(F)cc3)c2Cl)cc1Cl	-1	-71	107	71*	2	4
COC(=O)c1cc(C(c2ccccc2O)C2CCCO2)n2cccc(C(C)(C)C)c12 (configuration not stated)	0	.	.	.	.	.
O=C(NC1CCCCN(Cc2ccc(Cl)cc2)C1=O)c1ccc(Cl)cc1Cl (configuration not stated)	-2	.	.	.	.	.
O=C(N/N=C\c1cccnc1)c1ccccc1O	5	10	95	-10	28	0
CCOc1ccccc1NC(=O)Nc1ccc2c(c1)CCC2	1	-67	106	67	78*	-10
C[C@@H]1C=CCCO[C@]12C(=O)N(Cc1ccc(Br)cc1)c1cccc(Br)c12	-4	.	.	.	.	.
COc1ccc(CN2CN3Cc4cc(OC)ccc4C3CS2(=O)=O)cc1 (configuration not stated)	-1	.	.	.	.	.
COc1ccc2nc(SCc3cccc(C)c3)nc(C)c2c1	8.5*	1	96	-1	-1	-31
Cc1cc(C)nc(NN=CC2=C(N3CCOCC3)/C(=C/c3ccc(Cl)cc3)CC2)n1	4	-76	.	76*	.	.
COc1ccc(CN2C(=O)c3ccccc3C2c2nnnn2C(C)C)cc1OC (configuration not stated)	7.8*	.	.	.	.	.
CCOc1ccc(CCNC(=O)COC(=O)/C=C/c2cccc(OC)c2)cc1OCC	-3	0	94	0	0	.
